Test results as given in ChEMBL document CHEMBL3244294, “Dehydrative metabolites of 1-(3-chlorophenyl)-1methyl-2-phenyl-2-(2-pyridine)ethanol as potential hypocholesteremic agents” (J Med Chem, 1978).

Assays:
[1] = test system: Serum; assay: Drug recovery in pentane extract of Sprague-Dawley rat serum treated with 1-(3-Chlorophenyl)-1-methyl-2-phenyl-2-(2-pyridine)ethanol at 25 mg/kg, ip by RP-HPLC analysis; format: ADME, organism-based; set-up: dose 25 mg/kg, route intraperitoneal; settings: in vivo
[2] = test system: Rattus norvegicus; assay: Estrogenicity in Sprague-Dawley rat assessed as uterus weight measured per gram of body weight at 25 mg/kg, po for 7 days in presence of 17-beta estradiol (reference value: 0.01 +/- 0.02 mg); format: ADME, organism-based; set-up: dose 25 mg/kg, route oral; settings: in vivo, 168 h
How it was run: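 From 7 days later they were dosed orally by intubation with aqueous suspensions (25 mg/kg) for 7 consecutive days. On day 8 uteri were blotted free of fluid and weighed, expressed as mg/g body weight ×100. A standard curve came from sc 17β-estradiol in peanut oil, giving µg estradiol equivalent to 25 mg compound.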

[3] = test system: Rattus norvegicus; assay: Hypocholesteremic activity in Sprague-Dawley rat assessed as reduction in serum cholesterol level at 25 mg/kg for 7 days relative to control; format: functional; set-up: scale not given: the % may be the effect or the level left
How it was run: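 Male rats (200 g) were dosed at 25 mg/kg for 7 days, with dosing starting at 1 p.m. Sera were taken 24 h after the final dose, and serum cholesterol was determined by the method of Block et al. Results are reported as mean ± standard deviation and compared with controls by two-tailed Student's t test.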

[4] = test system: Serum; assay: Drug recovery in Sprague-Dawley rat serum treated with 1-(3-Chlorophenyl)-1-methyl-2-phenyl-2-(2-pyridine)ethanol at 25 mg/kg, ip after 72 hrs by RP-HPLC analysis; format: ADME, organism-based; set-up: dose 25 mg/kg, route intraperitoneal; settings: in vivo
How it was run: (§1)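 Rats received 25 mg/kg ³H-labelled parent (tritium in 2-phenyl ring) by ip injection as an aqueous 0.26% Tween 80 suspension. Serum was taken by cardiac puncture at 2, 10 or 72 h (three rats), separated at 1700g for 30 min and deproteinized with methanol. The residue was analysed by C-18 reverse-phase HPLC. Values are percent of total recovered HPLC radioactivity.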

[5] = test system: Serum; assay: Drug recovery in hydrolyzed fraction of Sprague-Dawley rat serum treated with 1-(3-Chlorophenyl)-1-methyl-2-phenyl-2-(2-pyridine)ethanol at 25 mg/kg, ip after 72 hrs by RP-HPLC analysis; format: ADME, organism-based; set-up: dose 25 mg/kg, route intraperitoneal; settings: in vivo
How it was run: (§2)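 ³H-labelled parent was given at 25 mg/kg ip in aqueous 0.26% Tween 80, and serum was collected by cardiac puncture at 72 h. Part of the serum was hydrolysed for 48 h with aryl sulfatase and glucuronidase, then deproteinized with methanol. The residue was run on C-18 reverse-phase HPLC. Values are percent of total recovered HPLC radioactivity.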

[6] = Drug recovery in sephadex G-10 chromatographic fraction of Sprague-Dawley rat urine treated with 1-(3-Chlorophenyl)-1-methyl-2-phenyl-2-(2-pyridine)ethanol at 25 mg/kg, ip by RP-HPLC analysis; format: ADME, organism-based; set-up: dose 25 mg/kg, route intraperitoneal; settings: in vivo
How it was run: (§3)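 One rat was dosed ip at 25 mg/kg with ³H-labelled parent in aqueous 0.26% Tween 80, and urine was collected over 72 h. Urine was either pentane-extracted or fractionated on Sephadex G-10; fraction III was the radioactive eluate free of appreciable urine constituents. Fractions were analysed by C-18 reverse-phase HPLC as percent of total recovered radioactivity.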

[7] = test system: Serum; assay: Drug recovery in Sprague-Dawley rat serum treated with 1-(3-Chlorophenyl)-1-methyl-2-phenyl-2-(2-pyridine)ethanol at 25 mg/kg, ip after 10 hrs by RP-HPLC analysis; format: ADME, organism-based; set-up: dose 25 mg/kg, route intraperitoneal; settings: in vivo; how it was run: as §1
[8] = Drug recovery in pentane extract of Sprague-Dawley rat urine at 25 mg/kg, ip by RP-HPLC analysis; format: ADME, organism-based; set-up: dose 25 mg/kg, route intraperitoneal; settings: read-out: Drug recovery; how it was run: as §3
[9] = test system: Serum; assay: Drug recovery in Sprague-Dawley rat serum at 25 mg/kg, ip after 2 hrs by RP-HPLC analysis; format: ADME, organism-based; set-up: dose 25 mg/kg, route intraperitoneal; settings: in vivo; how it was run: as §1
[10] = test system: Serum; assay: Drug recovery in Sprague-Dawley rat serum at 25 mg/kg, ip after 72 hrs by RP-HPLC analysis; format: ADME, organism-based; set-up: dose 25 mg/kg, route intraperitoneal; settings: in vivo; how it was run: as §1
[11] = test system: Serum; assay: Drug recovery in hydrolyzed fraction of Sprague-Dawley rat serum at 25 mg/kg, ip after 72 hrs by RP-HPLC analysis; format: ADME, organism-based; set-up: dose 25 mg/kg, route intraperitoneal; settings: in vivo; how it was run: as §2
[12] = Drug recovery in sephadex G-10 chromatographic fraction of Sprague-Dawley rat urine at 25 mg/kg, ip by RP-HPLC analysis; format: ADME, organism-based; set-up: dose 25 mg/kg, route intraperitoneal; settings: read-out: Drug recovery; how it was run: as §3
[13] = test system: Serum; assay: Drug recovery in Sprague-Dawley rat serum at 25 mg/kg, ip after 10 hrs by RP-HPLC analysis; format: ADME, organism-based; set-up: dose 25 mg/kg, route intraperitoneal; settings: in vivo; how it was run: as §1
[14] = test system: Serum; assay: Drug recovery in Sprague-Dawley rat serum treated with 1-(3-Chlorophenyl)-1-methyl-2-phenyl-2-(2-pyridine)ethanol at 25 mg/kg, ip after 2 hrs by RP-HPLC analysis; format: ADME, organism-based; set-up: dose 25 mg/kg, route intraperitoneal; settings: in vivo; how it was run: as §1

SMILES: C/C(=C(/c1ccccc1)c1ccccn1)c1cccc(Cl)c1
- Drug recovery [1]: 0.1%
- Activity [2]: 0.22 µg
- Activity [3]: 36.1%

SMILES: C/C(=C(\c1ccc(O)cc1)c1ccccn1)c1cccc(Cl)c1
- Drug recovery [4]: 0.2%
- Activity [2]: 0.02 µg
- Drug recovery [5]: 0.3%
- Activity [3]: 30.5%
- Drug recovery [6]: 0.4%
- Drug recovery [7]: 0.3%

SMILES: C=C(c1cccc(Cl)c1)C(c1ccc(O)cc1)c1ccccn1 (stereo not given)
- Activity [3]: 4%

SMILES: CC(O)(c1cccc(Cl)c1)C(c1ccc(O)cc1)c1ccccn1 (stereo not given)
- Activity [2]: 0.92 µg
- Activity [3]: 43.5%

SMILES: C/C(=C(/c1ccc(O)cc1)c1ccccn1)c1cccc(Cl)c1
- Drug recovery [4]: 1.1%
- Activity [2]: 0.03 µg
- Drug recovery [5]: 0.4%
- Activity [3]: 38.1%
- Drug recovery [6]: 3.3%
- Drug recovery [7]: 0.9%

SMILES: CC(O)(c1cccc(Cl)c1)C(c1ccccc1)c1ccccn1 (stereo not given)
- dose excreted [8]: 1.6%
- Drug recovery [9]: 22%
- Drug recovery [10]: 1.2%
- Drug recovery [11]: 1.2%
- dose excreted [12]: < 0.1%
- Drug recovery [13]: 0.9%
- Activity [2]: 0.49 µg
- Activity [3]: 49.5%

SMILES: C/C(=C(\c1ccccc1)c1ccccn1)c1cccc(Cl)c1
- Drug recovery [1]: 0.1%
- Activity [2]: 0.92 µg
- Activity [3]: 62.8%

SMILES: c1ccc(Cc2ccccn2)cc1
- Drug recovery [14]: 4.7%
- Drug recovery [4]: 2.2%
- Drug recovery [5]: 1.2%
- Drug recovery [6]: 0.2%
- Drug recovery [7]: 2.4%

SMILES: C=C(c1cccc(Cl)c1)C(c1ccccc1)c1ccccn1 (stereo not given)
- Activity [3]: 10.1%
